# According to article PMC4956519 (Journal of chromatography. B, Analytical technologies in …, 2016):
# Where a SMILES comes first, the peptide text is derived from it.
# Format: in vivo, mice
# Summary of the method: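 Adult male C57BL/6J mice (20–25 g), single i.v. injection 10 mg/kg in 10% Solutol in saline; 5 mice per time point killed at 2, 5, 15, 30, 60 min, cardiac blood centrifuged for plasma. Plasma precipitated with ice-cold acetonitrile containing internal standard, supernatant diluted with water; C8 reversed-phase LC-MS/MS, positive-ion MRM m/z 578.1→217.1/245.0; calibration 0.5–500 ng/mL; non-compartmental analysis.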
# [1] = male, C57BL/6J, mouse, plasma, iv, 10 mg/kg
smiles,measurement,setting,value
"O=C1N[C@H](Cc2c[nH]c3ccccc23)C(=O)N[C@@H](Cc2ccccc2)C(=O)N2CCC[C@@H]2C(=O)N[C@H]1Cc1ccccc1 [[D-Trp]CJ-15,208, cyclo[Phe-D-Pro-Phe-D-Trp]] (HELM PEPTIDE1{F.[dP].F.[dW]}$PEPTIDE1,PEPTIDE1,1:R1-4:R2$$$V2.0)",Time to almost complete elimination from plasma,"10 mg/kg i.v. to mice, LC-MS/MS",≤ 1 h
same,AUC0-t,"male C57BL/6J mice, 10 mg/kg i.v., plasma, LC-MS/MS, non-compartmental analysis, 5 mice per time point",19124.7 ng·min/mL
same,AUC(0-inf),[1],337 ng·h/mL
same,C0,[1],1130 ng/mL
same,Cmax,[1],1020 ng/mL
same,Vd,[1],10.1 L/kg
same,clearance,[1],494 mL/min/kg
same,half-life,[1],14.2 min
same,Decline of plasma concentration,"within 15 minutes after 10 mg/kg i.v. to mice, LC-MS/MS",over 50%
